Arrestin-AP2 inh: blocks beta-arrestin peptide binding to AP2 adaptin. AID 504490. inhibition, % at 10 µM. 0.31% of 340,000 active. FITC-arrestin peptide / GST-AP2 beads, flow cytometry; AP2 beta2 appendage carries R879A mutation;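 active means inhibition above a set limit, near 3 SD of compounds lacking own fluorescence, cut at about 54% in these data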
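System: GST-tagged AP2 beta2-adaptin appendage (R879A) on 4 µm glutathione beads / Reagent: FITC-arrestin peptide, 50 nM / Detection: HyperCyt-sampled flow cytometry, FL1 channel, ex 488/em 535 nm / Timing: 12 min plus 1 h, RT / Buffer or medium: PBS plus Tween 20 (0.05%) and BSA (0.1%)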
Myeloid diff MLP: myeloid differentiation induction; 1% of 360,000 active; ER-HoxA9 myeloid progenitors, lysozyme-GFP differentiation, flow cytometry; calls only at 10 µM;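 active means normalized GFP-positive differentiation at or above the plate's own cutoff, the solvent-only control mean plus 3 SD; inconclusive means no clear call, values can overlap the other calls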;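 further: cells exposed to compound for four days before flow analysis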
Granule exo inh: lytic granule exocytosis inhibition | TALL-104 LAMP-1 surface exposure, flow cytometry; cells stimulated with thapsigargin and PMA | inhibition, % at 10 µM | 0.66% of 360,000 active | AID 651702;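 active means inhibition above about 55%, limit read from the data; inconclusive means no clear call, values can overlap the other calls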
NRP1-CendR mod: alters CendR peptide binding to human NRP-1 | O14786 | FAM-RPARPAR peptide binding to NRP-1, fluorescence polarization | inhibition, % at 25 µM | 0.85% of 360,000 active | AID 602438;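 active means inhibition or corrected inhibition above about 18%, plus a signal ratio from 0.5 to 1.5, limit read from the data, passing the limit was not always enough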
ABCB6 inh MLPCN: blocks the human ABCB6 transporter | K562-ABCB6 porphyrin accumulation, flow cytometry, 1 h; stronger effect = lower value | 0.19% of 360,000 active | fluorescence ratio to DMSO, % at 10 µM;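 active means fluorescence ratio to DMSO below 75%, the collection mean minus 3 SD; inconclusive means too few cells collected in the well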;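 further: signal is porphyrin accumulated inside mitochondria; lower ratio means ABCB6 inhibition with less porphyrin fluorescence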
ATG4B inh: ATG4B (human) cysteine protease inhibition; Q9Y4P1; 0.51% of 340,000 active; ATG4B cleavage of LC3-PLA2, NBD-HPC fluorescence, 1 h; AID 504462; inhibition, % at 8.33 µM; in the data active means inhibition above about 40%
Target sequence (Q9Y4P1 whole entry, looked up): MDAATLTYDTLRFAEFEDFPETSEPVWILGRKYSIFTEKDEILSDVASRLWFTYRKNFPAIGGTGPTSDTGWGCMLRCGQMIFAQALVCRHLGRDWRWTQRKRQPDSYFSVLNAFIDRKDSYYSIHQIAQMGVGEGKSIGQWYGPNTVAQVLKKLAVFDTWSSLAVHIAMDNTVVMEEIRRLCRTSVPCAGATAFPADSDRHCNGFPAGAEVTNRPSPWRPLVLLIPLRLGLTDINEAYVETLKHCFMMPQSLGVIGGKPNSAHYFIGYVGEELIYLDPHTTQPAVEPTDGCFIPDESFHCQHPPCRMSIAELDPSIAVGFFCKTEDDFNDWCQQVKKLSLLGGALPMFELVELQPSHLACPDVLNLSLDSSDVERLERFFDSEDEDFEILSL
ATG4B confirm: confirmation of human ATG4B inhibitors. shares compounds with ATG4B inh. 92% of 320 active. AID 504757. ATG4B protease fluorescent substrate cleavage assay. inhibition, % at 8.33 µM; in the data active means inhibition above about 39%
PLA2 counter: inhibits human PLA2, flagging false ATG4B inhibitors; shares compounds with ATG4B inh; purified PLA2, NBD-C6-HPC fluorescence, 45 min; inhibition, % at 8.33 µM; 66% of 1,600 active; AID 588402; in the data active means inhibition above about 50%
Each line names hits and unclear results; the compound was inactive in the other large screens (follow-up assays come after a bar, where shown). Hits are enriched below; roughly 3.3% of the tested compounds scored in any of these assays.

COc1cc(/C=C/C(=O)NC(=O)c2ccccc2O)ccc1OC(C)=O	none
O=c1c2ccccc2nc(SCc2cn3ccsc3n2)n1-c1ccc(F)cc1	ATG4B inh 75 | PLA2 counter 71
O=S(=O)(c1ccc2c(c1)OCCO2)N1CCN(S(=O)(=O)c2ccco2)CC1	none
Cc1ccc(NC(=O)CSCc2cc(=O)n3cc(C)sc3n2)c(C)c1	none
CCn1cc(C(=O)OCC(=O)OC2CC(C)CCC2C(C)C)c(=O)c2ccc(C)nc21 (centres undefined)	ATG4B inh 70.7 | PLA2 counter 70.5
CCC(CC)C1=NN2C(=N)/C(=C\c3cc(C)n(-c4cccc(C)c4)c3C)C(=O)N=C2S1	ATG4B inh 58.9 | ATG4B confirm 47.8 | PLA2 counter inactive
NC(=O)[C@H]1CC2(CC(c3cccc(NC(=O)CC(c4ccccc4)c4ccccc4)c3)=NO2)CN1C(=O)c1ccccc1C(=O)c1ccccc1 (some centres undefined)	none
CC(NS(=O)(=O)c1ccc(CCC(=O)NCc2cccnc2)cc1)c1ccccc1 (centres undefined)	ATG4B inh 90 | PLA2 counter inactive
COCCCNC(=O)CC1C[C@H](C(=O)N2CCCCC2)[C@@]2(C)c3[nH]c4ccc(OC)cc4c3CCN2C1=O (some centres undefined)	none
CCCCCOc1ccc(C(=O)Nc2ccc(N3CCOCC3)cc2N2CCOCC2)cc1	none
Cc1cccc(NC(=O)CCN2CCCCC2)c1	none
CCCCc1ccc(N/C(N)=N/c2nc(C)cc(C)n2)cc1	none
CN1/C(=C\C(=O)CSc2nnc(NCc3ccccc3)s2)C(C)(C)c2ccccc21	ATG4B inh 42.0 | PLA2 counter inactive
CCCNC(=O)c1cc(S(=O)(=O)N2CCCCC2)ccc1N1CCOCC1	none (no result: Myeloid diff MLP)
CC(=O)c1sc2nsc(SCCN3CCCCC3)c2c1N	none
Cc1ccc(Cl)cc1N1CCN(C(=O)c2noc(C(C)C)c2[N+](=O)[O-])CC1	none (no result: Myeloid diff MLP)
COc1ccc(C2C(C(C)=O)=C(C)N=c3s/c(=C\c4cc(C)n(C)c4C)c(=O)n32)c(OC)c1 (centres undefined)	Myeloid diff MLP active, ATG4B inh 55.9 | PLA2 counter 73.1
Cc1nc(CSc2ccc(Cl)cc2)cc(NCc2ccccc2)n1	ATG4B inh 73 | PLA2 counter 79
O=C(Nc1ncccc1O)C1CCN(S(=O)(=O)c2ccc3ccccc3c2)CC1	none
O=c1[nH]c(=O)n2c(c1-c1ccccc1)OC(CBr)C2 (centres undefined)	none (no result: Arrestin-AP2 inh, ATG4B inh)
O=C(NC1CCCC1)c1ccccc1OCc1ccccc1	ATG4B inh 65.6 | PLA2 counter 73.1
CCN(CC)CCCN(Cc1cc2ccc(C)c(C)c2[nH]c1=O)C(=O)NC1CCCCC1	none
Cc1nc(N2CCN(C(=O)c3cccs3)CC2)c2c3c(sc2n1)CCCC3	ATG4B inh 78 | PLA2 counter 86
COc1cccc(OC)c1C(=O)Nc1cccc(-c2nc3ccccc3[nH]2)c1	ATG4B inh 53.0 | PLA2 counter 62.2
Cn1ncc(C#N)c1NC(=O)C1CC(c2ccc(Cl)cc2)=NO1 (centres undefined)	none
CC(C)Cn1c(=O)c(C(=O)Nc2cnccn2)c(O)c2ccccc21	none
CCOc1ccccc1C(=O)NC1CCN(Cc2ccccc2)CC1	none
Cc1ccc(C)c(OCc2cc(C(=O)N3CCc4sccc4C3)no2)c1	ATG4B inh 45.8 | PLA2 counter 81.1
Cc1c(C(=O)N2CCN(c3cccc(Cl)c3)CC2)cccc1[N+](=O)[O-]	none
Cc1c(CCOC(=O)C23CC4(C)CC(C)(CC(C)(C4)C2)C3)sc[n+]1CC(=O)c1ccccc1	ATG4B inh 46.8 | ATG4B confirm 50.9 | PLA2 counter inactive
Cc1cc(N/N=C/c2cccc(Cl)c2)nc(NCc2ccccc2)n1	ATG4B inh 76 | PLA2 counter 84

Source: PubChem
